Test results reported in ChEMBL document CHEMBL1122024, “Quantitative structure-inhibitory activity relationships of phenols and fatty acids for Bacillus subtilis spore germination” (J Med Chem, 1982).

How the values were obtained:
Bacillus subtilis [1] = format: functional
Bacillus subtilis [2] = test: microbe, parasite or virus in culture; format: functional, organism-based; conditions: read-out: I50
physchem [3] = conditions: octanol/water
physchem [4] = conditions: octanol/water, pH 7.2
physchem [5] = test: physchem
Bacillus subtilis [6] = test: Inhibitory activity on germination of Bacillus subtilis PCI219 spores was determined; No inhibition at 2.5e-3M; format: functional, organism-based
Method in brief: (§1)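 Unheated B. subtilis PCI219 spores (about 2.2×10^8 cells per mL) were incubated with the test compound in 0.1 mM L-alanine germinant and 0.05 M phosphate buffer, pH 7.2, at 37 °C. Germination was followed as the decrease in absorbance at 650 nm. The rate was taken as the slope of the steepest linear portion and compared with an inhibitor-free control.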

Bacillus subtilis [7] = test: Inhibitory activity on germination of Bacillus subtilis PCI219 spores was determined at 2 x 10E-4 M; format: functional
Method in brief: as §1

[8] = Dissociation constant was determined spectrophotometrically; Experiment 1; format: physicochemical
Bacillus subtilis [9] = test: Inhibitory activity on germination of Bacillus subtilis PCI219 spores was determined; No inhibition at 5*10e-2 M; format: functional, organism-based
Method in brief: as §1

Bacillus subtilis [10] = test: Inhibitory activity on germination of Bacillus subtilis PCI219 spores was determined; No inhibition at 5e-2M; format: functional, organism-based
Method in brief: as §1

Bacillus subtilis [11] = tested on: Bacillus subtilis
[12] = Distribution coefficient (log D) was determined at pH 7.2

Row | SMILES | Log 1/I50 (Bacillus subtilis [1]) | IC50 (Bacillus subtilis [2]) | logP (physchem [3]) | logD (physchem [4]) | pKa (physchem [5]) | other results
1 | Cc1ccccc1O [ORTHOCRESOL] | 2.89 1/M | 1300 µM | 1.98 | 1.98 | 10.3 | 
2 | CCCCCCCCCCC(=O)O [UNDECANOATE] | 2.35 1/M | 4470 µM | 4.42 | 2.12 | 4.9 | 
3 | Nc1cccc(O)c1 [3-AMINOPHENOL] | 1.35 1/M | 44700 µM | 0.16 | 0.16 | 9.9 | 
4 | CCc1ccccc1O | 3.31 1/M | 493 µM | 2.47 | 2.47 | 10.2 | 
5 | Oc1ccc(Br)cc1 |  | 717 µM |  |  |  | 
6 | Oc1ccccc1-c1ccccc1 [2-PHENYLPHENOL] | 3.55 1/M | 280 µM | 3.09 | 3.09 | 9.9 | 
7 | NC(Cc1ccc(O)cc1)C(=O)O (stereo not given) |  |  |  |  |  | I50 (Bacillus subtilis [6]): No inhibition
8 | O=Cc1ccc(O)cc1 [4-HYDROXYBENZALDEHYDE] | 1.7 1/M | 20000 µM | 1.37 | 1.22 | 7.6 | 
9 | COC(=O)c1ccc(O)cc1 [METHYLPARABEN] | 2.7 1/M | 2010 µM |  |  |  | 
10 | Oc1c(Cl)cc(Cl)c(Cl)c1Cc1c(O)c(Cl)cc(Cl)c1Cl [HEXACHLOROPHENE] | 3.7 1/M | 198 µM | 7.54 | 5.54 | 5 | 
11 | CCCCCCCC(=O)O [OCTANOIC ACID] | 1.27 1/M | 53500 µM | 2.92 | 0.62 |  | 
12 | O=Cc1ccccc1O | 2.42 1/M | 3780 µM |  |  | 8.3 | 
13 | COC(=O)c1ccccc1O [METHYL SALICYLATE] | 3 1/M | 1030 µM | 2.46 | 2.46 | 10.2 | 
14 | CCc1ccc(O)cc1 | 2.8 1/M | 1600 µM | 2.26 | 2.26 | 10 | 
15 | CC/C=C\C/C=C\C/C=C\CCCCCCCC(=O)O [LINOLENIC ACID] |  |  |  |  |  | inhibition at 200 µM (Bacillus subtilis [7]): 32%
16 | Oc1ccc(Cl)cc1Cl [2,4-DICHLOROPHENOL] | 3.62 1/M | 242 µM | 3.14 | 3.06 |  | 
17 | Cc1cccc(O)c1 [METACRESOL] | 2.7 1/M | 2010 µM | 1.97 | 1.97 | 10.1 | 
18 | O=C(O)c1ccc(O)cc1 [PARABEN] |  |  | 1.57 |  |  | pKa [8]: 9.4; I50 (Bacillus subtilis [9]): Not Active
19 | CCCCCCCCCC(=O)O [DECANOIC ACID] | 2.22 1/M | 6030 µM | 3.92 | 1.62 |  | 
20 | Oc1c(Cl)c(Cl)c(Cl)c(Cl)c1Cl [PENTACHLOROPHENOL] | 3.46 1/M | 346 µM |  |  | 5 | 
21 | Oc1c(Cl)cc(Cl)cc1Cl |  | 130 µM |  |  |  | 
22 | Nc1ccc(O)cc1 [4-AMINOPHENOL] |  |  |  |  | 10.3 | I50 (Bacillus subtilis [10]): No inhibition; Log 1/I50 (Bacillus subtilis [11]): No inhibition
23 | Oc1cccc(O)c1 [RESORCINOL] | 2.42 1/M | 3830 µM | 0.78 | 0.78 | 9.4 | 
24 | CCCCCCCCCCCCCC(=O)O [MYRISTIC ACID] |  |  |  |  |  | inhibition at 200 µM (Bacillus subtilis [7]): 21%
25 | Oc1ccc(Cl)cc1 [PARACHLOROPHENOL] | 3.1 1/M | 797 µM |  |  | 9.4 | 
26 | O=[N+]([O-])c1cccc(O)c1 [3-NITRO-PHENOL] | 3.05 1/M | 901 µM |  |  | 8.4 | logD [12]: 1.97
27 | Oc1ccc(-c2ccccc2)cc1 | 3.89 1/M | 129 µM | 3.2 | 3.2 | 9.5 | 

Row | SMILES | Log 1/I50 (Bacillus subtilis [1]) | IC50 (Bacillus subtilis [2]) | logP (physchem [3]) | logD (physchem [4]) | pKa (physchem [5]) | other results
28 | CCCCCCCCCCCCCCCC(=O)O [PALMITIC ACID] |  |  |  |  |  | inhibition at 200 µM (Bacillus subtilis [7]): 17.3%
29 | Cc1ccc(O)cc1 [p-CRESOL] | 2.44 1/M | 3640 µM |  | 1.94 |  | 
30 | Nc1ccccc1O [QUESTIOMYCIN B] | 1.52 1/M | 29900 µM | 0.57 | 0.57 | 9.7 | 
31 | Cc1cc(C)c(O)c(C)c1 | 2.85 1/M | 1400 µM | 2.86 | 2.86 | 10.9 | 
32 | CC(C)c1ccccc1O | 3.57 1/M | 268 µM | 2.88 | 2.88 | 10.4 | 
33 | CC(C)(C)c1ccc(O)cc1 |  | 302 µM |  |  |  | 
34 | Oc1c(Cl)cc(Cl)c(Cl)c1Cl | 3.57 1/M | 269 µM | 4.1 | 2.59 | 5.7 | 
35 | CCCCC/C=C\C/C=C\CCCCCCCC(=O)O [LINOLEIC ACID] |  |  |  |  |  | inhibition at 200 µM (Bacillus subtilis [7]): 34.6%
36 | Oc1cc(Cl)c(Cl)cc1Cl [TRICLOFENOL] | 3.89 1/M | 128 µM | 3.72 | 3.31 |  | 
37 | COc1ccccc1O [GUAIACOL] | 2.2 1/M | 6310 µM | 1.33 | 1.33 | 9.9 | 
38 | CCCCCCCCCCCCC(=O)O [TRIDECANOATE] | 3.12 1/M | 750 µM | 5.42 | 3.12 | 4.9 | 
39 | O=[N+]([O-])c1ccccc1O [NITROPHENOLATE] | 2.5 1/M | 3150 µM | 1.77 | 1.47 | 7.2 | 
40 | O=C(O)c1ccccc1O [SALICYLIC ACID] |  |  | 2.24 |  |  | I50 (Bacillus subtilis [9]): No inhibition
41 | Oc1ccccc1 [PHENOL] |  | 1500 µM |  |  |  | 
42 | CC(C)Cc1ccccc1O | 3.62 1/M | 242 µM | 3.27 | 3.27 | 10.5 | 
43 | Cc1ccc(C(C)C)c(O)c1 [THYMOL] | 3.31 1/M | 494 µM |  |  | 10.7 | 
44 | CCCCCCCC/C=C\CCCCCCCC(=O)O [OLEIC ACID] |  |  |  |  |  | inhibition at 200 µM (Bacillus subtilis [7]): 30.2%
45 | Oc1ccccc1Cl [2-CHLOROPHENOL] | 3.25 1/M | 562 µM |  | 2.13 | 8.5 | 
46 | CCCCCCCCC(=O)O [NONANOATE] | 2.05 1/M | 8900 µM | 3.42 | 1.12 | 4.9 | 
47 | CC(C)(C)c1ccccc1O | 4.46 1/M | 34.5 µM |  |  | 11.3 | 
48 | CC(C)c1ccc(O)cc1 | 3.17 1/M | 674 µM | 2.86 | 2.86 | 10.1 | 
49 | O=[N+]([O-])c1ccc(O)cc1 [P-NITROPHENOL] | 2.17 1/M | 6830 µM |  | 1.61 | 7.1 | 
50 | CCCCCCCCCCCC(=O)O [DODECANOATE] | 2.7 1/M | 1980 µM | 4.92 | 2.62 | 4.9 | 
51 | CCCCCCCCCCCCCCCCCC(=O)O [STEARIC ACID] |  |  |  |  |  | inhibition at 200 µM (Bacillus subtilis [7]): 14.2%
52 | Cc1cc(O)cc(O)c1 [ORCINOL] | 1.77 1/M | 16800 µM |  |  | 9.3 | 
53 | CC(C)Cc1ccc(O)cc1 | 3.52 1/M | 302 µM | 3.4 | 3.4 | 10.2 | 
54 | CCCCCCC(=O)O [HEPTANOATE] | 0.82 1/M | 151000 µM | 2.42 | 0.12 | 4.9 | 
